From ChEMBL document CHEMBL1671645, “Pharmacokinetics and absorption of posaconazole oral suspension under various gastric conditions in healthy volunteers” (Antimicrob Agents Chemother, 2009)

Columns and labels:
Homo sapiens [1] = assay: Apparent total body clearance in fasted healthy human at 200 mg QID, po administered as suspension for 7 days; type: ADME, organism-based; conditions: in vivo, 168 h
In short: (§1)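 Twelve healthy subjects took oral suspension for 7 days as 400 mg BID or 200 mg QID, either fasting or with a Boost-type nutritional supplement, in a crossover with 14–21 day washouts. Nonfat snacks of 800 cal/day or less were allowed. Plasma was sampled 0–168 h after the day-7 morning dose only and analysed by LC-MS/MS. AUC is AUC_τ, normalized to dose.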

Homo sapiens [2] = assay: Toxicity in healthy human assessed as headache at 400 mg BID, po administered as suspension for 7 days; type: organism-based; conditions: in vivo, 168 h
In short: (§2)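 Healthy volunteers (n = 12) took oral posaconazole suspension (40 mg/ml) for 7 days in a four-way randomized crossover with a 14- to 21-day washout. Subjects stayed fasted throughout, with nonfat snacks up to 800 cal/day allowed. Where given, Boost was taken with each dose. Safety covered adverse events, vital signs, clinical labs and 12-lead ECG, with AEs tabulated by body system and severity per treatment.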

[3] = (§3) Apparent volume of distribution in fasted healthy human at 400 mg administered as single dose suspension; type: ADME, organism-based; conditions: in vivo, read-out: Vc/F
[4] = Cmax in fasted healthy human plasma at 400 mg administered as single dose suspension 5 mins before consumption of high fat meal; type: ADME, organism-based; set-up: dose 400 mg
In short: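 In a crossover of 12 healthy subjects, each took a single 400 mg oral suspension dose 5 min before, midway through (about 10 min into a 20-min meal), or 20 min after a high-fat meal of about 50 g fat. Plasma was drawn 0–168 h and measured by LC-MS/MS. Parameters are noncompartmental, with AUC to the last measurable time.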

Homo sapiens [5] = assay: Apparent total body clearance in healthy human at 400 mg BID, po administered as suspension for 7 days coadministered with nutritional supplement; type: ADME, organism-based; conditions: in vivo, 168 h; in short: as §1
Homo sapiens [6] = assay: AUC in healthy human at 200 mg QID, po administered as suspension for 7 days coadministered with nutritional supplement; type: ADME, organism-based, Plasma; conditions: in vivo, 168 h; in short: as §1
[7] = Cmax in plasma in hematopoietic stem cell transplant recipient human with GVHD; type: ADME, organism-based
[8] = Half life in healthy human at 400 mg BID, po administered as suspension for 7 days coadministered with nutritional supplement; type: ADME, organism-based; conditions: in vivo
In short: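 Healthy volunteers given oral suspension (40 mg/ml) for 7 days, fasted or with nutritional supplement (Boost); four-way crossover, 14–21-day washout, nonfat snacks ≤800 cal/day allowed. On day 7 only the morning dose was given; plasma sampled predose to 168 h after it. LC-MS/MS (LLOQ 5.00 ng/ml). t1/2 = ln(2)/K from log-linear terminal slope; Tmax as median.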

[9] = Tmax in fasted healthy human at 400 mg administered as single dose suspension coadministered with proton pump inhibitor; type: ADME, organism-based; conditions: in vivo
In short: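 Single oral suspension dose in fasting healthy volunteers, alone, with 12 oz ginger ale, after esomeprazole 40 mg once each morning days −2 to 1, or both; four-way crossover, 7–10-day washout. EDTA plasma 0–168 h. LC-MS/MS (LLOQ 5.00 ng/ml). t1/2 = ln(2)/K from terminal log-linear regression; Tmax median.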

[10] = AUC in healthy human at 400 mg administered as single dose suspension coadministered with nutritional supplement and 10 mg metoclopramide; type: ADME, organism-based; conditions: plasma
In short: (§4)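 A three-way crossover in 13 healthy subjects gave one 400 mg oral suspension dose with a nutritional supplement, either alone, with metoclopramide 10 mg orally three times daily on the day before and the day of dosing, or with a single 4 mg dose of loperamide. Plasma was taken 0–168 h for LC-MS/MS. Analysis was noncompartmental.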

[11] = Apparent total body clearance in fasted healthy human at 400 mg administered as single dose suspension; type: ADME, organism-based; conditions: in vivo
[12] = as §3; type: ADME, organism-based; conditions: in vivo, read-out: Vc/F; remark: listed apart in the source
Homo sapiens [13] = assay: Toxicity in healthy human assessed as dizziness at 400 mg BID, po administered as suspension for 7 days; type: organism-based; conditions: in vivo, 168 h; in short: as §2
[14] = AUC in healthy human at 400 mg administered as single dose suspension coadministered with nutritional supplement and 4 mg loperamide as two 2 mg tablets; type: ADME, organism-based; conditions: plasma; in short: as §4
Homo sapiens [15] = assay: Apparent total body clearance in healthy human at 200 mg QID, po administered as suspension for 7 days coadministered with nutritional supplement; type: ADME, organism-based; conditions: in vivo, 168 h; in short: as §1
[16] = Tmax in healthy human at 400 mg administered as single dose suspension coadministered with nutritional supplement and 10 mg metoclopramide; type: ADME, organism-based; conditions: in vivo
In short: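 Single oral suspension dose with nutritional supplement, alone or with metoclopramide 10 mg orally three times daily on the day before and the day of dosing; three-way crossover, 7–10-day washout. EDTA plasma predose to 168 h, LC-MS/MS (LLOQ 5.00 ng/ml). t1/2 = ln(2)/K from terminal slope; Tmax median.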

[17] = Cmax in plasma in hematopoietic stem cell transplant recipient human with GVHD and diarrhea; type: ADME, organism-based
Homo sapiens [18] = assay: Toxicity in healthy human assessed as adverse events at 400 mg administered as single dose suspension coadministered with acidic carbonated beverage and proton pump inhibitor; type: organism-based; set-up: scale not given: the % may be the effect or the level left; conditions: in vivo
In short: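 Healthy volunteers monitored for adverse events, vital signs, clinical laboratory values and 12-lead ECG. Adverse events tabulated by body system or organ class and severity and summarized by treatment across the crossover regimens.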

[19] = Cmax in fasted healthy human plasma at 400 mg administered as single dose suspension; type: ADME, organism-based; set-up: dose 400 mg

Compound: CC[C@@H]([C@H](C)O)n1ncn(-c2ccc(N3CCN(c4ccc(OC[C@@H]5CO[C@@](Cn6cncn6)(c6ccc(F)cc6F)C5)cc4)CC3)cc2)c1=O [POSACONAZOLE]
- CL/F (Homo sapiens [1]): 21.2 L/h
- Activity (Homo sapiens [2]): 25%
- Vd/F [3]: 3580 L
- Cmax [4]: 274 ng/mL
- CL/F (Homo sapiens [5]): 33.9 L/h
- AUC (Homo sapiens [6]): 112000 ng·h/mL
- Cmax [7]: 1460 ng/mL
- half-life [8]: 29.5 h
- Tmax [9]: 6 h
- AUC [10]: 7390 ng·h/mL
- CL/F [11]: 1830 mL/min
- Vd/F [12]: 3330 L
- Activity (Homo sapiens [13]): 33%
- AUC [14]: 10400 ng·h/mL
- CL/F (Homo sapiens [15]): 20.4 L/h
- Tmax [16]: 5 h
- Cmax [17]: 623 ng/mL
- Activity (Homo sapiens [18]): 25%
- Cmax [19]: 181 ng/mL
